# Screening results deposited in PubChem BioAssay by several laboratories.
# SENP7 inh = SENP7 protease inhibition; recombinant SENP7, Z-RLRGG-aminoluciferin luminescence, 40 min; inhibition, % at 5 µM; actives 1.5% (n = 330,000); AID 434973;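 active means inhibition above about 50% at the single test dose, limit read from the data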;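 further: plate controls were DMSO with enzyme for no effect and no enzyme buffer wells for full effect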
# SENP8 block-1 = inhibitors of human SENP8 protease; actives 1.2% (n = 330,000); purified SENP8, Z-RLRGG-aminoluciferin cleavage, luminescence; inhibition, % at 10 µM; in the data active means inhibition above about 50%
# Target sequence (Q96LD8 whole entry, looked up): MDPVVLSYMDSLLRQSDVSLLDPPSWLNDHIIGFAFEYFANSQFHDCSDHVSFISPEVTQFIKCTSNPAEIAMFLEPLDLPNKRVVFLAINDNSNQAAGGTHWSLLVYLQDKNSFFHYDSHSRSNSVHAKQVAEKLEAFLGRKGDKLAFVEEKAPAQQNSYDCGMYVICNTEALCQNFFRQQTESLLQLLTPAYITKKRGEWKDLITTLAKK
# SENP6 inh = inhibitors of human SENP6 protease. Recombinant SENP6 catalytic domain, aminoluciferin luminescence. actives 1.8% (n = 330,000). inhibition, % at 10 µM. Q9GZR1. AID 2599;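 active means inhibition above about 50% at the single tested dose, limit read from the data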;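 further: plate controls were DMSO wells with enzyme for no effect and DMSO wells lacking enzyme for full effect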
# SENP1 inh = blocks the human SENP1 SUMO protease catalytic domain; AID 624204; recombinant SENP1 catalytic domain, CyPet-SUMO1-YPet FRET cleavage; actives 0.21% (n = 360,000); inhibition, % at 10 µM; Q9P0U3;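 active means inhibition at least 30% at 10 µM, raw YFP signal under a set limit, fluorescence ratio 0.5 to 1.5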;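 further: 0% = enzyme with DMSO and 100% = no enzyme wells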
# Target sequence (Q9P0U3 419-644 limits assumed): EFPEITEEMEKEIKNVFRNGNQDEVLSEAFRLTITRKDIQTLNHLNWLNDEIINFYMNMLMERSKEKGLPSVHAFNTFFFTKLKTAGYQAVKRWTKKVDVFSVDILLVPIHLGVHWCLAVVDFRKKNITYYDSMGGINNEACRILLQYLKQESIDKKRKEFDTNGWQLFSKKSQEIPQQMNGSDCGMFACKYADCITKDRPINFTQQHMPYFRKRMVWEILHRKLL
#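 Controls: no-enzyme wells low, DMSO-plus-enzyme wells high control. Test system: human recombinant His6-tagged SENP1 catalytic domain enzyme. Reagent: SFCypet-SUMO1-SFYpet FRET protein substrate, 25 nM final. Doses: one dose per compound, 10 µM, 0.5% DMSO. Detection: FRET, CFP and YFP emission. Timing: 50 min reaction at room temperature.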
# SENP8 block-2 = SENP8 (human) protease inhibition | AID 602440 | recombinant SENP8, Nedd8 substrate fluorescence | inhibition, % at 20 µM | actives 0.64% (n = 360,000); in the data active means inhibition mostly above about 40%, no sharp cut-off; inactive means mostly below about 27%
# Platelet DG rel = platelet dense granule release activity | human platelet-rich plasma, SFLLRN dense granule ATP release, luminescence | inhibition, %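 (compounds screened at 7.5 µM in platelet-rich plasma)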 | actives 0.22% (n = 300,000) | AID 1663;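 active means mean replicate score, as percent of positive control, at or above 50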
# SENP8 conf = human SENP8 inhibition, confirmed | shares compounds with SENP7 inh | Recombinant SENP8, Z-RLRGG-aminoluciferin luminescence, 60 min | inhibition, % at 12.5 µM | actives 40% (n = 6,200);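 active means mean inhibition across replicates above about 50%, limit read from the data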
# SENP6 confirm = human SENP6 inhibition, confirmed; shares compounds with SENP7 inh; recombinant SENP6, Z-RLRGG-aminoluciferin luminescence; inhibition, % at 12.5 µM; actives 58% (n = 6,200)
# SENP7 confirm = human SENP7 inhibition, confirmed. inhibition, % at 12.5 µM. shares compounds with SENP7 inh. actives 69% (n = 6,200). recombinant SENP7, Z-RLRGG-aminoluciferin luminescence, 40 min. AID 488917
# Casp3 SENP sel = caspase-3 inhibition (SENP selectivity assay) | shares compounds with SENP7 inh | purified caspase-3, Z-DEVD-aminoluciferin luminescence, 60 min | actives 60% (n = 6,200) | inhibition, % at 12.5 µM;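 active means mean inhibition above about 50%, limit read from the data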;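 further: plate controls were enzyme with DMSO for no effect and wells without caspase-3 for full effect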
# Target sequence (P42574 28-227 limits assumed): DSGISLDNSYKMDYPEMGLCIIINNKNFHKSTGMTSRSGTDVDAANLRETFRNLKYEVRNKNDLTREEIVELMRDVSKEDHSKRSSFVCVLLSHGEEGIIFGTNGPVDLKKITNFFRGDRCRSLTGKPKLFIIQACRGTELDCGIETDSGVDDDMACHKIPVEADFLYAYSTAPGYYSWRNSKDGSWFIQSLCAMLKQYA
# Luc interf = luminescence interference (SENP counter-screen) | Pre-incubated SENP8/Z-RLRGG-aminoluciferin, luciferase luminescence interference | shares compounds with SENP7 inh | actives 39% (n = 6,200) | inhibition, % at 12.5 µM;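 active means mean inhibition above about 50% when retested at one dose, limit read from the data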;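 further: plate controls were DMSO wells with completed reaction for no effect and substrate without enzyme for full effect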
# Active calls of the source: *; i = inactive; / = no result given. Only some compounds are listed: those with a hit (about 2.6% of all), similar ones and a draw of the others.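 How the source made its calls, unless noted: active means mean inhibition above about 50% in the one-dose retest (limit read from the data); inactive means the rest.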
SMILES,SENP7 inh,SENP8 block-1,SENP6 inh,SENP1 inh,SENP8 block-2,Platelet DG rel,SENP8 conf,SENP6 confirm,SENP7 confirm,Casp3 SENP sel,Luc interf
CCOC(=O)c1oc2cccc(O)c2c1C,63.0*,50.4*,-13.1,0.8,-47.5,5.3,2.0,59.3*,82.5*,59.2*,64.9*
O=CNc1c(Br)cc2c(c1Br)Cc1cc(Br)ccc1-2,/,/,/,4.4,27.5,/,/,/,/,/,/
O=C(Nc1ccc(Br)cn1)c1ccc(Br)s1,47.6,39.3,50.5*,-0.1,11.0,/,10.5,15.5,76.9*,39.9,27.1
N#C/C(=N\Nc1cccc(Cl)c1)C(=O)c1ccccc1,14.8,68.9*,86.7*,0.9,31.0,3.3,-21.9,73.5*,76.1*,19.5,72.2*
O=[N+]([O-])c1ccc(NN=Cc2ccccc2O)nc1,/,/,/,-33.3,-197.5,/,/,/,/,/,/
N#C/C(=N\Nc1ccccc1Cl)C(=O)c1ccccc1,1.2,-6.0,21.4,3.2,37.1,6.4,/,/,/,/,/
CN(N=Nc1ccc([N+](=O)[O-])cc1)c1ccccc1,59.6*,7.9,59.8*,4.8,34.3,1.1,7.1,8.9,23.3,25.1,6.5
Cc1ccc([C@@H]2C[C@H]3[C@@H](CN2S(=O)(=O)c2ccc(C)cc2)C(=O)C[C@@H](c2ccc(C)cc2)N3S(=O)(=O)c2ccc(Cl)cc2)cc1,/,/,/,-1.8,0.7,/,/,/,/,/,/
O=C(NCc1n[nH]c(=O)c2ccccc12)C1CC(=O)N(c2ccc(Cl)cc2)C1 (stereo not drawn),-10.9,-4.7,-15.8,-1.3,-9.9,2.1,/,/,/,/,/
O=C(CSc1nnc(-c2cccnc2)n1Cc1ccco1)NCc1ccc2c(c1)OCO2,59.2*,4.1,-7.2,-11.0,15.0,4.6,-8.6,-6.3,-11.4,-0.9,2.3
c1cc2c3c(cccc3c1)C(N1CCCCCC1)=N2,8.1,3.4,3.6,-23.2,-76.7,6.0,/,/,/,/,/
O=c1[nH]c2ccccc2cc1-c1noc(-c2cccnc2)n1,-4.1,6.2,18.1,-14.2,-307.5,-5.3,/,/,/,/,/
CCN(CC)S(=O)(=O)c1cc(NC(=O)Cc2ccc(S(=O)(=O)N3CCOCC3)s2)ccc1Cl,/,/,/,-8.6,9.6,/,/,/,/,/,/
O=C(O)c1cccc(COc2ccc(CO)cc2Cl)c1,100.1*,96.3*,97.1*,2.1,7.2,14.4,97.5*,100.5*,103.6*,98.4*,98.8*
COc1cc(/C=C/C(=O)NCC2CCCCC2)cc(OC)c1OC,1.2,-5.9,-17.2,1.2,-90.9,2.3,/,/,/,/,/
COc1ccccc1NC(=S)NNC(=O)c1ccc(Cl)cc1Cl,54.2*,47.2,71.8*,3.1,3.4,1.1,22.7,17.8,5.3,0.8,22.0
Oc1ccc(C=Nc2ccccc2-c2nc3ccccc3[nH]2)c(O)c1,5.3,-9.5,-19.4,-7.6,-276.2,8.7,/,/,/,/,/
O=C(Nc1ccccc1C(=O)O)c1ccc(NC(=O)C2CCCO2)cc1 (stereo not drawn),25.6,24.8,47.1,0.4,0.6,-6.5,/,/,/,/,/
CC(C)(C)c1ccc(CC(=O)N2CCC2(C)C(=O)Nc2cccc3cccnc23)cc1 (stereo not drawn),/,/,/,3.3,-2.7,/,/,/,/,/,/
O=C(c1ccc(-c2nc3ccccc3s2)s1)N1CCOCC1,96.0*,93.6*,96.9*,/,/,46.0,90.7*,97.0*,101.1*,96.3*,68.8*
CC1Sc2ccc(C(=O)OCc3ccccc3Cl)cc2NC1=O (stereo not drawn),70.2*,5.9,54.9*,-0.6,-9.4,-4.5,-24.0,-11.1,-0.6,1.7,-5.3
O=C(Nc1ccccc1)Oc1ccc[nH]c1=O,43.7,11.3,74.5*,2.7,17.6,8.1,-21.7,-14.5,2.3,11.8,15.1
COc1cc2c(C#N)c(N3CCN(c4ccccc4OC)CC3)nc(N)c2c(N)n1,12.1,-0.2,15.5,-32.1,-401.8,0.1,/,/,/,/,/
CN(CC(=O)Nc1ccccc1Cl)C(=O)COC(=O)c1ccccc1[N+](=O)[O-],100.6*,-5.5,1.1,1.9,2.9,-0.5,-0.4,4.5,6.9,4.5,-1.8
CC(C)c1ccc(-c2nc3ccccc3s2)cc1,99.6*,97.6*,97.6*,1.2,-7.2,41.0,97.6*,99.5*,101.5*,97.4*,96.8*
SMILES,SENP7 inh,SENP8 block-1,SENP6 inh,SENP1 inh,SENP8 block-2,Platelet DG rel,SENP8 conf,SENP6 confirm,SENP7 confirm,Casp3 SENP sel,Luc interf
COc1ccc2c(c1)C(=O)N(c1ccc(C)cc1C)C(=O)C2,-1.3,-6.5,18.9,-22.2,1.7,1.1,/,/,/,/,/
CN(C)C(=O)c1cc(C(=O)c2c(F)cccc2F)c[nH]1,-13.8,-11.7,-34.6,1.2,14.2,-4.4,/,/,/,/,/
Cc1cc2sc(NC(=O)c3ccco3)nc2cc1Cl,70.8*,9.1,27.8,-2.1,-123.3,8.1,9.9,9.6,5.5,29.0,7.1
COc1ccc(/C=C/C=C2\N=C(SC)SC2=O)cc1,90.7*,84.2*,86.2*,-14.2,24.6,9.0,-2.6,8.2,2.2,3.4,17.4
CN(C)c1ccc(/C=N/NC(=O)c2ccccc2Cl)cc1,8.2,-3.7,10.6,0.4,-145.9,-5.9,/,/,/,/,/
Nc1ccc2oc(-c3ccc4nc[nH]c4c3)nc2c1,58.1*,30.3,67.1*,-36.0,-321.1,25.3,53.9*,55.1*,86.2*,79.6*,50.1*
c1ccc(-c2nc(-c3nccc4ccccc34)oc2-c2ccccc2)cc1,84.6*,64.2*,86.4*,-56.4,-406.3,0.9,13.5,20.6,60.8*,75.8*,64.9*
N#C/C(=C\c1ccc2c(c1)OCCO2)C(=O)Nc1nccs1,-2.8,22.5,46.5,-34.1,-29.0,-26.2,/,/,/,/,/
O=C(CSc1nnc(NC(=O)c2ccccc2F)s1)Nc1ccccc1F,61.0*,69.2*,80.4*,1.2,-80.8,4.9,47.4,78.6*,90.6*,86.7*,13.2
COc1ccc2cc1Oc1ccc(cc1)C[C@H]1c3cc(c(OC)cc3CCN1C)Oc1c(OC)c(OC)cc3c1[C@@H](C2)N(C)CC3,27.5,34.4,58.2*,-2.5,76.2*,/,10.3,2.4,-0.3,4.8,-0.4
CC1CCN(c2ccc(-c3cccs3)nn2)CC1,96.1*,94.0*,98.8*,0.5,-32.4,43.1,63.9*,96.5*,102.0*,94.5*,43.4
O=C(COc1ccccc1)Nc1cccc(-c2ccc(N3CCOCC3)nn2)c1,53.2*,28.6,61.1*,1.0,-22.0,12.4,-26.0,28.4,76.0*,65.9*,-7.1
